Measurements gathered from unrelated publications.
Lines come from different studies, so protocols differ.
Target: Cyclin-dependent kinase 18 (CDK18, Homo sapiens, UniProt Q07002)

CN(C)C(=O)Cn1cc(-c2nc(C3(c4ccc(-c5cnc(N)nc5)cc4)CC3)no2)cn1  remaining binding (cell-free assay; competition with immobilised ligand; 1 µM): 83%
c1cnn2ncc(-c3ccnc(N4CCC45COC5)n3)c2c1  remaining binding (binding; 1 µM): 98%
O=c1nc(-c2ccccn2)sc2ccccc12  remaining binding (binding; competition with immobilised ligand; 1 µM): 94%
C[C@@H]1CCN(c2nccc(-c3cnn4ncccc34)n2)C1  remaining binding (binding; 1 µM): 100%
C[C@@H](c1ccc(-n2cnc3c(N)ncnc32)cc1)N1CCc2nn(C)c(Cc3ccccc3)c2C1=O  remaining binding (binding; competition with immobilised ligand; 0.1 µM): 100%
O=C(c1ccc(Nc2nccc(-c3cc4ccccc4s3)n2)cc1)N1CCC(N2CCCC2)CC1  remaining binding (binding; competition with immobilised ligand; 1 µM): 100%
CN(C)c1nccc(-c2cnc3ncccn23)n1  remaining binding (binding; 1 µM): 100%
O=C(NCCCN1CCOCC1)c1ccc(Nc2ncc(Cl)c(-c3ccc(Cl)s3)n2)cc1  remaining binding (binding; competition with immobilised ligand; 1 µM): 70%
NS(=O)(=O)c1cc(NC(=O)C2(c3ccccc3Cl)CC2)ccc1Oc1cccc(Cl)c1  remaining binding (cell-free assay; competition with immobilised ligand; 1 µM): 69%
CN1CCN(c2ccc(Nc3nccc(-c4ccccc4)n3)cc2C(F)(F)F)CC1  remaining binding (binding; 10 µM): 23%
Cc1cnn2ncc(-c3ccnc(N(C)C)n3)c2c1  remaining binding (binding; 1 µM): 100%
O=C1CCc2cc(Nc3cc(OC4CCOCC4)c([N+](=O)[O-])cc3Cl)ccc2N1  remaining binding (cell-free assay; competition with immobilised ligand; 1 µM): 100%
c1cncc(-c2cccc(Nc3nccc(NC4CCCCC4)n3)c2)c1  remaining binding (binding; competition with immobilised ligand; 10 µM): 100%
CN(c1ccnc(CNc2nc(Nc3ccc4c(c3)CC(=O)N4)ncc2C(F)(F)F)n1)S(C)(=O)=O  remaining binding (cell-free assay; competition with immobilised ligand; 1 µM): 100%
COc1cnc(Nc2cccc(S(N)(=O)=O)c2)nc1N1CCN(c2ccccc2)C(=O)C1  remaining binding (binding; competition with immobilised ligand; 1 µM): 100%
CN(C)c1nccc(-c2cnn3ncccc23)n1  remaining binding (binding; 1 µM): 89%
FC(F)(F)Oc1cccc(-c2cnc3ccc(-c4ccncc4)nn23)c1  remaining binding (cell-free assay; competition with immobilised ligand; 5 µM): 46%
N[C@H]1CCN(c2nccc(-c3cnn4ncccc34)n2)C1  remaining binding (binding; 1 µM): 100%
CCOC(=O)c1cc2cc(-c3cc(C(=O)NCc4ccc(C(=O)O)cc4)nn3C)ccc2[nH]1  remaining binding (cell-free assay; competition with immobilised ligand; 0.1 µM): 100%
O=C(NCCCN1CCOCC1)c1ccc(Nc2nccc(-c3cc4ccccc4s3)n2)cc1  remaining binding (binding; competition with immobilised ligand; 1 µM): 99%
CN(C)c1ncnc(-c2ccc3nc(Nc4cc(CN5CCN(C(=O)CC(F)(F)F)CC5)ccn4)[nH]c3c2)c1Cl  remaining binding (cell-free assay; competition with immobilised ligand; 1 µM): 100%
O=C(Nc1c[nH]nc1C(=O)NC1CCNCC1)c1cc(F)cc(F)c1  remaining binding (binding; competition with immobilised ligand; 1 µM): 78%
